Results on 10 compounds are retold here after ChEMBL document CHEMBL2046409, “Design and synthesis of active site inhibitors of the human farnesyl pyrophosphate synthase: apoptosis and inhibition of ERK phosphorylation in multiple myeloma cells” (J Med Chem, 2012).

In test [1] the target is T1, Farnesyl pyrophosphate synthase (Homo sapiens, UniProt P14324).
T1 sequence (P14324 whole entry): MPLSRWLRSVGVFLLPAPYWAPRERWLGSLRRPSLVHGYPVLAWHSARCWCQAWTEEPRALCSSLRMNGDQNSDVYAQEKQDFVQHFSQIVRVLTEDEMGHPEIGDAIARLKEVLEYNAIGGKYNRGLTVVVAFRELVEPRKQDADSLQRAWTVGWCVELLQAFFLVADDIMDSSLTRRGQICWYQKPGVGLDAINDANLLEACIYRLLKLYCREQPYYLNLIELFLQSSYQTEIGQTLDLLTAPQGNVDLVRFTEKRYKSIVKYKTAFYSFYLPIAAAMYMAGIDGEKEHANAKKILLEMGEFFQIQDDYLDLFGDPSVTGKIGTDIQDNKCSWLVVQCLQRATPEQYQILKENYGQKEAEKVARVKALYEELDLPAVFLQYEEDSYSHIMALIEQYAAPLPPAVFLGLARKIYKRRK
Description: Inhibition of human recombinant N-terminal-His6 tagged FPPS expressed in Escherichia coli BL21 using [14C]IPP and GPP as substrate incubated for 10 mins prior to substrate addition measured after 10 mins by scintillation counting.

The nature of test [2]: Induction of apoptosis in human KMS-28PE cells assessed as viable cells at 1 uM after 48 hrs by AnnexinV/7AAD staining-based flow cytometric assay (reference value: 93%). The test is classed as functional. The conditions noted are these: read-out: Activity. (In general: A flow cytometer gives signals particle by particle.)
A further test deals with RPMI-8226. Kind of test: Inhibition of ERK protein expression level in human RPMI8226 cells at 100 uM up to 20 mins by Western blot analysis. In kind it is functional, cell-based. An outline of the steps:
(§1)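 RPMI8226 cells serum-starved overnight, then stimulated with 10% FBS with or without 100 μM inhibitor for 0 (starved only), 10 and 20 min. Washed in ice-cold PBS/BSA and lysed in Triton/deoxycholate buffer with protease inhibitors. ERK and pERK detected by Western blot with HRP secondary antibodies and ECL chemiluminescence.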

Test [3] is described as follows: Induction of apoptosis in human KMS-28PE cells assessed as necrotic cells at 100 uM after 48 hrs by AnnexinV/7AAD staining-based flow cytometric assay (reference value: 0.36%). In kind it is functional.
A short description of test [4]: Induction of apoptosis in human KMS-28PE cells assessed as necrotic cells at 1 uM after 48 hrs by AnnexinV/7AAD staining-based flow cytometric assay (reference value: 0.36%). The test is classed as functional.
The nature of test [5]: Antiproliferative activity against human JJN-3 after 72 hrs by MTT assay. The test is classed as functional. The conditions noted are these: JJN-3, 72 h.
Test [6] in a line: Induction of apoptosis in human KMS-28PE cells assessed as early apoptotic cells at 1 uM after 48 hrs by AnnexinV/7AAD staining-based flow cytometric assay (reference value: 1.44%). In kind it is functional.
The nature of test [7]: Induction of apoptosis in human KMS-28PE cells assessed as late apoptotic cells at 100 uM after 48 hrs by AnnexinV/7AAD staining-based flow cytometric assay (reference value: 5.18%). The test is classed as functional.
A short description of test [8]: Induction of apoptosis in human KMS-28PE cells assessed as early apoptotic cells at 100 uM after 48 hrs by AnnexinV/7AAD staining-based flow cytometric assay (reference value: 1.44%). The test is classed as functional.
The target of test [9] is T2, Farnesyl pyrophosphate synthase (Homo sapiens) (UniProt P14324).
T2 sequence (whole entry): T1 sequence (P14324 whole entry)
Description: Inhibition of FPPS in human RPMI8226 cells assessed as inhibition of Ras-mediated ERK phosphorylation at 100 uM up to 20 mins by Western blot analysis. In kind it is cell-based. The conditions noted are these: RPMI-8226. An outline of the steps: as §1
On the technique in general: Immunoblotting shows a protein as a band on a membrane.

Test [10] is described as follows: Induction of apoptosis in human KMS-28PE cells assessed as late apoptotic cells at 1 uM after 48 hrs by AnnexinV/7AAD staining-based flow cytometric assay (reference value: 5.18%). The test is classed as functional.
The target in test [11] is T1, Farnesyl pyrophosphate synthase. Kind of test: Inhibition of human recombinant N-terminal-His6 tagged FPPS expressed in Escherichia coli BL21 using [3H]IPP and GPP as substrate measured after 20 mins by liquid scintillation counting.
Test [12] can be described thus: Antiproliferative activity against human KMS-28PE after 72 hrs by MTT assay. The test is classed as functional.
The nature of test [13]: Induction of apoptosis in human KMS-28PE cells assessed as viable cells at 100 uM after 48 hrs by AnnexinV/7AAD staining-based flow cytometric assay (reference value: 93%). The conditions noted are these: read-out: Activity. In kind it is functional.
Test [14] in a line: Antiproliferative activity against human […] after 72 hrs by MTT assay. The test is classed as functional. The essentials:
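Cells seeded at 10,000/well and rested 2 h, then given compound diluted in culture medium as a half-log series spanning 100 nM–333 μM. Incubated 72 h at 37 °C in 5% CO2. MTT read at OD490.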
On the technique in general: Tetrazolium dyes change colour on reduction, which living cells bring about.

Test [15] addresses T1, Farnesyl pyrophosphate synthase. Description: Inhibition of human FPPS using […] as substrate incubated for 30 mins prior to substrate addition measured after 20 mins by scintillation counting.

Structures are written as SMILES. Active and inactive are the calls of the source. No cut-off for these calls is given here.

The IC50 is the concentration that gives 50% inhibition. As usually defined, the EC50 is the concentration giving half of the maximal effect. Low values mean a more potent agent, high ones a less potent agent.

As to `O=P(O)(O)C(F)(Cc1cncc(-c2ccc3[nH]ncc3c2)c1)P(=O)(O)O`, the IC50 in test [1] amounted to 520 nM.

As to `O=P(O)(O)C(Nc1cc(-c2ccc(OC3CCCC3)cc2)ccn1)P(=O)(O)O`, the viability at 1 µM in test [2] came to 91.8%. Further, the inhibition entry in the test on RPMI-8226 is “inactive”. Further, the Activity came to 0.46% in test [3]; 0.4% in test [4]; 1.81% in test [6]; 9.15% in test [7]; 5.64% in [8]; 5.94% in test [10]. The results for the EC50 in test [5], in test [12] and in test [14] were 8600 nM, 3200 nM and 3600 nM, respectively. For the same compound, the inhibition result in test [9] is “Active”. In addition, the IC50 came out at 785 nM in test [11] and 32 nM in test [1]. Further, in test [13], the viability at 100 µM was 84.8%.

In the case of `Cc1ccc(-c2ccnc(NC(P(=O)(O)O)P(=O)(O)O)c2)cc1`, the IC50 in test [1] was determined as 35 nM.

As for `O=P(O)(O)C(O)(Cn1ccnc1)P(=O)(O)O` [ZOLEDRONIC ACID], the figures for the half-maximal effective concentration (EC50) in [5], in [12] and in test [14] were 9400 nM, 6400 nM and 10500 nM, respectively.

With `CCCCCCCCCCOc1ccc[n+](CC(P(=O)([O-])O)P(=O)(O)O)c1` (stereo not drawn), in test [15], the IC50 is 100 nM.

Regarding `O=P(O)(O)C(Nc1cc(-c2ccc3[nH]ncc3c2)ccn1)P(=O)(O)O`, the IC50 in [1] was determined as 430 nM.

For the compound `O=P(O)(O)C(F)(Cc1cncc(-c2ccccc2)c1)P(=O)(O)O`, the IC50 in test [1] was found to be 115 nM.

Take `CC(C)=CCC/C(C)=C/CC(C/C=C(\C)CCC=C(C)C)(P(=O)(O)O)P(=O)(O)O` [DIGERANYL BISPHOSPHONATE]: in test [1], the IC50 is more than 10000 nM.

Turning to `O=P(O)(O)C(Nc1cc(-c2ccc(OC3CCC3)cc2)ccn1)P(=O)(O)O`, the IC50 was 2090 nM in test [11] and 35 nM in test [1].

On to `O=P(O)(O)C(O)(Cc1cccnc1)P(=O)(O)O` [RISEDRONIC ACID], for which the results for the EC50 in [5] and in test [12] were 10000 nM and 10600 nM, respectively.
